Hits are enriched below; roughly 2.4% of the tested compounds scored in any of these assays.
MIN6 prolif: inducers of MIN6 beta-cell proliferation, primary screen, ATP luminescence, uHTS. proliferation, % at 10 µM. MIN6 cells proliferation, ATPlite luminescence, 48 h; cells starved in 0.2% serum; 100% = growth in 10% serum. actives 0.29% (n = 330,000);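 active means compounds whose signal lies at least 3.5 SD above the mean of all wells on their plate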
m5-HT2A agonist: mouse Htr2a agonists via beta-arrestin recruitment, primary screen, cell-based, luminescence; 5-hydroxytryptamine receptor 2A (Mus musculus), P35363; actives 0.66% (n = 360,000); CHO-K1 mHTR2A beta-arrestin complementation; percent of 30 µM serotonin response; AID 624169, 2012; activation, % at 7.6 µM;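 active means activation above a run cutoff, the mean activation of all tested compounds plus 3 SD, cut at about 14% in these data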
Ins promoter up: insulin promoter activators in MIN6 cells, imaging, high-content screening, mouse beta cells | MIN6 insulin promoter-GFP reporter; hits give high values | actives 0.3% (n = 190,000) | z-score at 5 µM;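 active means z-score above 3 at 5 µM with at least 500 cells counted in the well; inconclusive means wells under 500 cells, flagged as cytotoxic or low count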
SR-BI HDL uptake: inhibitors of SR-BI mediated HDL lipid uptake, primary screen, ldlA[mSR-BI] cells, fluorescence, single point; inhibition, % at 12.5 µM; Scavenger receptor class B member 1 (Mus musculus), Q61009; ldlA[mSR-BI] CHO cells, DiI-HDL uptake fluorescence, 3 h; actives 0.96% (n = 320,000);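 active means mean replicate inhibition of at least 70% and a set share of replicates each scoring 70 or more; inconclusive means meets just one of the two criteria; inactive means fails both criteria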
Target sequence (Q61009 whole entry, looked up): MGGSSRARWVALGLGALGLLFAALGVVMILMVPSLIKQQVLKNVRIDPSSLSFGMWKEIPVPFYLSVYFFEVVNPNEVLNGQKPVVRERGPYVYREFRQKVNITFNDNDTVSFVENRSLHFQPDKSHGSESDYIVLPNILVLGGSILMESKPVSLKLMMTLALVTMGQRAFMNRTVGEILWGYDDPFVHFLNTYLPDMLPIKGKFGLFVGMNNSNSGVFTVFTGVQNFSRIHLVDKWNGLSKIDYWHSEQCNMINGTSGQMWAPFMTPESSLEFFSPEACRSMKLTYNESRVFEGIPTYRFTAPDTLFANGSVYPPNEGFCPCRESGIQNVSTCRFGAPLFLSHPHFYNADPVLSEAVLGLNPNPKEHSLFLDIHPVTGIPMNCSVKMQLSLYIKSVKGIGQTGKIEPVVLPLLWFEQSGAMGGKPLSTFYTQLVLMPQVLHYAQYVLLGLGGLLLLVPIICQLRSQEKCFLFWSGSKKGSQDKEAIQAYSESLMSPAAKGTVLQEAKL
SR-BI DiI-HDL act: activators of SR-BI mediated DiI-HDL uptake, primary screen, ldlA[mSR-BI] CHO cells, DiI fluorescence. 3 h; 100 = double the neutral-control signal. activation, % at 12.5 µM. actives 0.096% (n = 320,000). AID 504775, 2011;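 active means mean replicate activation of at least 60% and every replicate at or above 60%; inconclusive means mean or all-replicate condition met, but not both; inactive means mean below 60% and not all replicates reaching 60%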
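material = CHO ldlA[mSR-BI] cells | medium = Ham's F12 with 0.5% BSA, HEPES 25 mM, pH 7.4 | reagent = fluorescent DiI-HDL, 10 µg/mL final | compound dosing = single-point compound dose | incubation = 3 h, 37 °C | measured by = bottom-read fluorescence, 550/595 nm | measure = HDL uptake via cellular fluorescence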
Calb FLC: C. albicans growth inhibition with fluconazole, primary screen, CaCi-2 strain, Alamar Blue fluorescence; actives 0.57% (n = 300,000); AID 1979, 2009; C. albicans CaCi-2 + fluconazole, 48 h; growth inhibition, % (test concentration not listed);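 active means growth inhibition above about 58% in most replicates, limit read from the data, passing the limit was not always enough; inconclusive means exactly half the replicates above a set limit; inactive means most replicates below a set limit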;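 further: all wells also contain fluconazole at 8 µg/ml as a sub-toxic cotreatment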
Numbers stand for hits; . = inactive; ? = inconclusive; / = no result shown.

SMILES | MIN6 prolif | m5-HT2A agonist | Ins promoter up | SR-BI HDL uptake | SR-BI DiI-HDL act | Calb FLC
COc1ccccc1/C=N/NC(=O)c1cccc2ccccc12 | . | . | / | 77.0 | . | .
CCn1nnc2sc3c(c2c1=O)CCC(C)C3 (stereo not given) | . | . | 3.6 | . | . | .
CS(=O)(=O)NCCNc1cc(Cl)ccc1[N+](=O)[O-] | . | . | . | . | . | .
CC(=C/c1ccccc1)/C=N/n1c(-c2ccncc2)n[nH]c1=S | 15 | . | . | . | . | .
CNC(=S)N/N=C/c1cn(CCOc2cccc(OC)c2)c2ccccc12 | . | . | . | 80 | . | .
Oc1ccc(Cl)cc1N=Cc1sc2ccccc2c1Cl | / | . | / | . | . | .
C/C(=N\Nc1nc(C)c(C)s1)c1ccc([N+](=O)[O-])cc1 | . | . | . | 81 | . | .
Cc1onc(-c2ccccc2Cl)c1C(=O)N/N=C(\N)COc1ccc(Cl)cc1 | . | . | . | . | . | .
C[C@@H]1CN([C@H](C)CO)C(=O)CCCn2cc(nn2)CO[C@H]1CN(C)C(=O)c1ccc2ccn(C)c2c1 | / | . | / | / | / | /
COc1cc(/C=N\NC(=O)c2ccc(-c3ccccc3)cc2)cc(OC)c1OC(C)=O | . | . | / | . | / | .
O=C(N/N=C/c1ccccc1[N+](=O)[O-])c1ccc(COc2ccccc2-c2ccccc2)cc1 | . | . | . | 76.8 | . | .
Cc1cc(=O)oc2ccc(OCC(=O)N3CCc4ccccc43)cc12 | . | . | . | 78 | . | .
S=C(NCC1CCCO1)N1CCc2ccccc2C1 (stereo not given) | . | . | / | . | . | .
CSc1nnc(-c2ccc(NC(N)=S)cc2)o1 | . | . | . | . | . | .
Cc1nn(-c2ccccc2)c(C)c1C(=O)OC/C(O)=C(\C#N)c1nc2ccccc2[nH]1 | . | . | . | . | . | 81.7
Cc1cc(NC(=O)Nc2cc(C)nn2-c2ccccc2)n(-c2ccccc2)n1 | . | . | . | 84 | . | .
COc1cc(/C=N/Nc2ccccc2[N+](=O)[O-])cc(OC)c1O | . | . | / | 78.5 | . | .
Cc1nc(N2CCC(C)CC2)c2c(C)c(C(=O)Nc3ccc(C(F)(F)F)cc3)sc2n1 | . | . | . | 75 | . | .
COc1cc(/C=N\NC(=O)c2cccc(Cl)c2)ccc1Oc1ccc([N+](=O)[O-])cn1 | . | . | . | . | . | .
CCN1C(=O)[C@H]2[C@@H](c3ccc(-c4ccc(C(C)=O)cc4)c(OC)c3)N[C@@](Cc3ccccc3)(C(=O)OC)[C@H]2C1=O | . | . | / | . | . | .
Oc1c(Br)cc(Br)cc1/C=N/Nc1ccc(Cl)nn1 | / | . | / | . | . | 83
CC1(C)CC(NC(=O)c2cc(Cl)ccc2Cl)CC(C)(C)N1 | . | . | / | . | . | .
Oc1ccc(Cl)cc1/C=C/c1ccc2cccc(O)c2n1 | . | . | / | 74.0 | . | .
O=C(NCc1ccccc1F)C1CCCN1S(=O)(=O)c1ccc(F)cc1 (stereo not given) | . | . | / | . | . | .
COCCOc1ccc(C(F)(F)F)cc1NC(=O)c1ccc(C(F)(F)F)cc1 | . | . | . | . | . | .
SMILES | MIN6 prolif | m5-HT2A agonist | Ins promoter up | SR-BI HDL uptake | SR-BI DiI-HDL act | Calb FLC
C[C@@H]1CN([C@@H](C)CO)C(=O)Cc2cc(NC(=O)Nc3ccc(C(F)(F)F)cc3)ccc2O[C@@H]1CN(C)S(=O)(=O)c1ccc(Cl)cc1 | . | . | / | . | 89.9 | /
Cc1cc(/C=N/NC(N)=S)c(C)n1-c1ccc(Cl)c(Cl)c1 | . | . | . | 81.5 | . | .
O=C(/C=C/c1ccccc1)c1ccc2c(c1)OCO2 | . | . | . | . | . | .
c1ccc(-c2cccc(-c3ccccn3)n2)nc1 | . | . | . | . | . | 100.1
CC(C)CC(N)c1csc(NC(=O)c2cc(C(C)(C)C)nn2Cc2ccccc2)n1 (stereo not given) | / | . | / | / | / | /
CCN(CC)S(=O)(=O)c1cccc(C(=O)N/N=C/c2cccc(O)c2O)c1 | . | . | . | . | . | .
